Screens as filed in PubChem.
Hits are enriched below; roughly 3.9% of the tested compounds scored in any of these assays.
HSP90 refold inh – HSP90 inhibitors, primary screen, cell lysate, luminescence; Rabbit reticulocyte lysate, luciferase refolding luminescence, 3 h; Heat shock protein HSP 90 (rabbit reticulocyte lysate; luciferase refolding); inhibition, % at 5.6 µM; actives 0.91% (n = 290,000);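 active means inhibition above the screen-wide mean plus 3 SD, computed separately per campaign, cut at about 16% in these data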;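 further: 0% = DMSO wells and 100% = 60 µM geldanamycin wells; inhibitors lower the luminescence because luciferase stays unfolded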
HCV NS3 hel inh – inhibitors of HCV NS3 helicase, primary screen, biochemical, Cy5 molecular beacon fluorescence. Hepatitis C virus NS3 helicase. NS3 helicase DNA unwinding. inhibition, % at 10.9 µM. actives 0.56% (n = 290,000). AID 1800, 2009;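 active means inhibition above the mean of all tested compounds plus 3 SD, set per campaign, cut at about 35% in these data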;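 further: 0% = DMSO wells and 100% = thioflavine S control wells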
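System: Hepatitis C virus NS3 helicase domain fragment enzyme | Reagent: Annealed dual-labelled DNA beacon duplex, ATP-started | Compound dosing: 10.9 µM single point, 0.8% DMSO | Incubation: 1 h reaction at 25 °C, ATP-initiated | Technique: Cy5 fluorescence | Evaluation: Percent inhibition from t60/t0 fluorescence ratio | Benchmarks: Low DMSO, high thioflavine S at 110 µM | Replication: Singlicate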
HSF1 inh – HSF1 inhibitors in luciferase reporter cells, primary screen, cell-based, NIH3T3, luminescence. NIH3T3-HGL HSE-luciferase, MG132-induced, luminescence 8 h; stronger effect = lower value. activity change, negative = inhibition, % at 7.5 µM (by protocol). actives 0.77% (n = 300,000). AID 2098, 2009;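 active means more than half of replicate wells show activity change below -50%, luminescence cut by over half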;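 further: luciferase reports HSF-1 transcriptional activity via heat shock element; 0% = median of DMSO wells and -100% = zero luminescence signal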
HCV core dimer – inhibitors of HCV core protein dimerization, primary screen, biochemical, TR-FRET, high-throughput; TR-FRET GST/Flag-core106 dimerization, 1536-well; inhibition, % at 5 µM; actives 0.33% (n = 300,000);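 active means inhibition above the mean of all tested compounds plus 3 SD, set per screening campaign, cut at about 45% in these data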
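Assay system: tagged HCV core106 pair (GST and Flag); medium: KF-containing HEPES buffer, pH 7.45, DTT, CHAPS, BSA; also added: Eu donor and XL665 acceptor anti-tag antibodies; dosing: 5 µM single dose; timing: compound-protein-antibody incubation 4 h at 22.5 °C; signal: TR-FRET 671 and 617 nm emission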
HSF-1 act – HSF-1 activators, primary screen, NIH3T3-HGL cells, MG132 stress, luminescence, single point; NIH3T3-HGL HSF-1 luciferase reporter, 8 h; 100% = twice DMSO control signal; activation, % at 9 µM; actives 1.7% (n = 300,000); AID 504408, 2011;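 active means mean replicate activation of at least 50% with a set share of replicates each reaching 50%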;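 further: 0% = median of the neutral control wells and 100% = twice that signal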
DNA FID counter-1 – compounds displacing fluorescent DNA intercalator, primary screen, artefact control for HCV NS3 helicase inhibitor project, biochemical, FID fluorescence | inhibition, % at 7.9 µM | AID 1845, 2009 | actives 0.17% (n = 290,000) | DNA fluorescent intercalator displacement;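 further: 0% = vehicle and 100% = reference compound; higher means more ethidium bromide displaced from hairpin DNA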
NS3 helicase cf – HCV NS3 helicase inhibitors, retest, confirmation, biochemical, Cy5 molecular beacon fluorescence, triplicate. NS3 helicase DNA unwinding. actives 31% (n = 1,600). inhibition, % at 10.9 µM. shares compounds with HCV NS3 hel inh. AID 1943, 2009;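 active means inhibition above the mean of all tested compounds plus 3 SD, cutoff set per campaign, cut at about 36% in these data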
DNA FID counter-2 – compounds displacing fluorescent DNA intercalator, artefact control for HCV NS3 helicase inhibitor project, biochemical, FID fluorescence, triplicate | shares compounds with HCV NS3 hel inh | DNA fluorescent intercalator displacement | inhibition, % at 7.9 µM | actives 4% (n = 1,600);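 further: 0% = vehicle and 100% = reference compound; higher means more displacement of ethidium bromide from the DNA hairpin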
Numbers without * were called inactive; ? = inconclusive; . = not tested or not shown. Unless noted, no stated cut-off is given here; in the data, active means inhibition above about 37%; inactive means the rest.

SMILES	HSP90 refold inh	HCV NS3 hel inh	HSF1 inh	HCV core dimer	HSF-1 act	DNA FID counter-1	NS3 helicase cf	DNA FID counter-2
COc1ccc(N2CCN(C(=O)CCCCCn3c(=O)[nH]c4ccsc4c3=O)CC2)cc1	-8	-9	-1	0	9	-2	.	.
Cc1cccc(N/N=C/c2ccc(O)c(O)c2O)c1	0	38*	4	1	-7	-6	-15	8
O=c1c2ccccc2oc2cc(OCc3cccc(F)c3)cc(O)c12	3	37*	1	.	15	5	-11	17
O=C(COC(=O)CCc1c[nH]c2ccccc12)NCc1ccccc1	5	43*	-2	-4	-2	-26	9	-26
COc1cc(NC(=O)CSc2ccc(-c3ccco3)nn2)cc(OC)c1	3	36*	-3	35	-15	-27	-12	0
Cc1nc(SCc2ccc(C(=O)O)cc2)c2c(C)c(C)sc2n1	-9	29	-5	10	1	-32	.	.
Cc1ccc(SCC(=O)O/N=C(\N)c2cccnc2)cc1	-4	3	26	1	14	-24	.	.
O=C(COC(=O)/C=C/c1ccco1)Nc1ncc(C(F)(F)F)cc1Cl	4	55*	6	24	2	-21	7	-18
CCOC(=O)/C(=C\c1ccccc1)C(=O)c1cc(C(C)=O)c(Nc2ccccc2)s1	4	-2	-5	0	1	0	.	.
CN1CC=C2C(C#N)=C(N)C(C#N)(C#N)[C@H](c3ccoc3)[C@H]2C1	1	-5	-5	3	-12	-2	.	.
CCS(=O)(=O)c1ccc(-c2cccc(NC(=O)COc3ccc(Cl)cc3)c2)nn1	-10	1	4	5	3	-27	.	.
CCOCC(=O)Nc1ccc(S(=O)(=O)N2CCC(c3nc4ccccc4[nH]3)CC2)cc1	.	.	-6	-6	3	.	.	.
COCCNC(=O)c1cc2c(=O)[nH]c3ccccc3c2s1	2	70*	5	6	15	-14	-8	4
CCCCCCc1c(O)nc(SCCN(C)C)[nH]c1=O	3	3	6	2	6	-1	.	.
Cn1c2ccccc2c(=O)c2ccc(-c3ccc4c(c3)OCO4)cc21	1	43*	46	20	?	-20	7	2
Cc1ccc(NC(=O)c2cc(-n3cnnc3)ccc2Cl)cc1	0	7	-10	0	1	2	.	.
O=C(O)CCNc1ccc(NCCC(=O)O)c2c1C(=O)c1ccccc1C2=O	10	60*	-5	-126	-24	-8	35	4
Cc1ccc(NC(=O)CN2C(=O)N/C(=C/c3ccco3)C2=O)cc1	0	39*	2	53*	3	-10	9	7
CN(CCC#N)C(=O)COC(=O)c1c2c(nc3ccccc13)/C(=C/c1ccco1)CC2	5	77*	-6	53*	-11	-12	-1	3
COc1ccc(C2=NN(c3nc4ccccc4s3)C(=O)/C2=C\N(C)C)cc1	-3	47*	-1	0	4	-33	18	-5
